Here are results for one compound from ChEMBL document CHEMBL2311478, “Macrolactonolides: a novel class of anti-inflammatory compounds” (Bioorg Med Chem, 2013).

By EC50 is commonly meant the concentration that produces a half-maximal response. As usually defined, the MIC is the least concentration at which growth counts as inhibited. By half-life is commonly meant how long it takes for the measured level to halve. As a reminder, the AUC(0-inf) is the area under the concentration-time curve extrapolated to infinity.

Converted amounts (≈) assume the structure as drawn.

The test system of data set [1] is PBMC. Description: Antiinflammatory activity in human PBMC assessed as inhibition of PHA-induced IL-4 production after 24 hrs. The format is functional, cell-based. In outline:
(§1)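 Thawed cryopreserved human PBMCs were preincubated 1 h at 37 °C, 5% CO2, then exposed to test compound for 1 h before LPS, anti-CD3 or PHA stimulation. Supernatants were collected at 6, 24 or 48 h according to each cytokine's peak, and cytokines quantified by Luminex multiplex bead assay. 10-point titration starting at 20 µM, in duplicate, with constant DMSO. Parallel Alamar Blue cytotoxicity check under 48 h PHA.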

The subject of data set [2] is Escherichia coli. Description: Antibacterial activity against Escherichia coli ATCC 25922 by broth microdilution method. The format is functional. In outline:
(§2)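 CLSI broth microdilution with double dilutions in 96-well plates. For streptococci, 5% horse serum replaced lysed blood in the medium. Inocula were grown on Columbia agar with 5% sheep blood for streptococci, Mueller–Hinton chocolate agar for H. influenzae, and Mueller–Hinton agar for staphylococci. Read-out is MIC in mg/L.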

In data set [3] the test system is Streptococcus pyogenes. Description: Antibacterial activity against efflux mediated macrolide-resistant Streptococcus pyogenes Finland 2 by broth microdilution method. The format is functional. In outline: (§3)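 MICs by CLSI broth microdilution with double dilutions, except that Streptococcus medium used 5% horse serum in place of lysed blood. Bacteria were pre-grown on Columbia agar with 5% sheep blood (streptococci) or Mueller–Hinton agar (staphylococci).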
(In broth dilution the organism is exposed to a series of concentrations in liquid medium.)

Data set [4] has as its system PBMC. Description: Antiinflammatory activity in human PBMC assessed as inhibition of PHA-induced MCP-1 production after 24 hrs. The format is functional, cell-based. In outline: as §1
Data set [5] concerns PBMC. The data set is described as follows: cells. It is filed as functional, cell-based. The settings on record: Homo sapiens, 48 h.
Data set [6] concerns Moraxella catarrhalis. The data set is described as follows: Antibacterial activity against Moraxella catarrhalis ATCC 23246 by broth microdilution method. It is filed as functional. In outline:
as §2

The nature of data set [7]: Drug uptake in mouse J774A1 cells at 10 uM after 3 hrs by LC-MS/MS method. The format is ADME, cell-based. The settings on record: j774.a1, 3 h. In outline: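 Uptake in J774A.1 macrophages seeded two days before at 2 × 10^5 cells/well. Cells were exposed to 10 µM compound for 3 h in DMEM/25 mM Hepes without supplements, washed with ice-cold PBS and lysed in 0.5% Triton X-100. Lysate was measured by LC–MS/MS, using a cell volume of 1.68 µL per 10^6 cells. Result is the I/E ratio, with E taken as 10 µM.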

For data set [8], the system named is PBMC. The data set is described as follows: Antiinflammatory activity in human PBMC assessed as inhibition of PHA-induced TNFalpha production after 6 hrs. It is filed as functional, cell-based. In outline: as §1
Data set [9] deals with PBMC. The data set is described as follows: Antiinflammatory activity in human PBMC assessed as inhibition of LPS-induced IL-6 production after 6 hrs. It is filed as functional, cell-based. In outline: as §1
Data set [10] relates to Streptococcus pneumoniae. The data set is described as follows: Antibacterial activity against efflux mediated macrolide-resistant Streptococcus pneumoniae Ci137 by broth microdilution method. It is filed as functional. In outline:
as §3

Data set [11] in a line: Drug uptake in mouse J774A1 cells assessed as compound retention at 10 uM after 3 hrs by LC-MS/MS method. It is filed as ADME, cell-based. The settings on record: j774.a1, 3 h. In outline:
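J774A.1 cells were loaded with 10 µM compound for 3 h in DMEM/25 mM Hepes, then incubated 3 h in fresh medium. Cells were washed, lysed in 0.5% Triton X-100 and analysed by LC–MS/MS. Retention is the percentage of the initially accumulated amount remaining. Triplicates, mean ± SD from one representative experiment.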

For data set [12], the target named is T1, Glucocorticoid receptor (Homo sapiens, UniProt P04150).
T1 sequence (P04150 whole entry): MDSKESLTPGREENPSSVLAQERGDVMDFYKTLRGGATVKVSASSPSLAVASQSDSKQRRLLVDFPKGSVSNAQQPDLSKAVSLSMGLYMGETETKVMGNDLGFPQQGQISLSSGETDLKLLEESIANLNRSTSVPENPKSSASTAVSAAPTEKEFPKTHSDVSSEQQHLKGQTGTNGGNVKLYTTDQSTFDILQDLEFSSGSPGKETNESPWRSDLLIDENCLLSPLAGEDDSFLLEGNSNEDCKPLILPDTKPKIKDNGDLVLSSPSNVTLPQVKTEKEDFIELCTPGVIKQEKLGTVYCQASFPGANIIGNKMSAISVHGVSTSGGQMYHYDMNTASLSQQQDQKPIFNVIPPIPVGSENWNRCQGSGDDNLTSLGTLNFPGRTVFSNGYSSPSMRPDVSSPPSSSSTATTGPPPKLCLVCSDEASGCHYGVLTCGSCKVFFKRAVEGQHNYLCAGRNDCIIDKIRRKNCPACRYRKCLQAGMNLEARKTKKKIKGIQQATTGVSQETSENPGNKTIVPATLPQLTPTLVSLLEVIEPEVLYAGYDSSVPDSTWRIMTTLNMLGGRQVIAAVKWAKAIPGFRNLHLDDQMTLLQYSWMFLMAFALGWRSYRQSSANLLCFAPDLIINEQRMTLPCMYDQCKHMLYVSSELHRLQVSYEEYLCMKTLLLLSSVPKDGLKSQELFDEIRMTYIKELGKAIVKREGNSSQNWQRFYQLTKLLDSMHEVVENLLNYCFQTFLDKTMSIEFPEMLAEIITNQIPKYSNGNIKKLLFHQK
The data set is described as follows: Binding affinity to glucocorticoid receptor (unknown origin) by fluorescence polarization competitive binding assay.

A short description of data set [13]: Half life in Balb/c mouse lung at 2 mg/kg, administered intranasally. It is filed as ADME, organism-based. Set-up: dose 2 mg/kg. The settings on record: inhaled or intranasal. In outline: (§4)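 Male Balb/c mice (21–25 g) dosed intranasally with freshly prepared formulation in 1% DMSO plus 0.125% CMC. Terminal bleeding and lung collection from 5 min to 72 h. K2EDTA blood taken as blood aliquots or spun for plasma. Lung homogenised 1:5 in water. Samples were protein-precipitated with acetonitrile/methanol (2:1) plus roxithromycin internal standard and quantified by LC–MS/MS. LLOQ 0.5 ng/mL (blood/plasma) and 2.5 ng/mL (lung).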

For data set [14], the system named is PBMC. Description: Antiinflammatory activity in human PBMC assessed as inhibition of PHA-induced IL-3 production after 48 hrs. It is filed as functional, cell-based. In outline:
as §1

Data set [15] relates to PBMC. Description: Antiinflammatory activity in human PBMC assessed as inhibition of LPS-induced IL-1beta production after 6 hrs. It is filed as functional, cell-based. In outline: as §1
Data set [16] can be described thus: AUC (0 to infinity) in Balb/c mouse plasma at 2 mg/kg, administered intranasally. The format is ADME, organism-based. The conditions noted are these: inhaled or intranasal. Set-up: time infinity, route nasal, dose 2 mg/kg. In outline:
as §4

Data set [17] has as its system Staphylococcus aureus. The data set is described as follows: Antibacterial activity against inducible-resistant to macrolide, licosamide and streptogramin Staphylococcus aureus 90265/97 by broth microdilution method. The format is functional. In outline:
as §3

Data set [18] relates to Rattus norvegicus. Description: Antiinflammatory activity against ovalbumin-induced airway allergic Brown-Norway rat model assessed as decrease of eosinophils in bronchoalveolar lavage fluid at 32 mg/kg administered intranasally as dry powder measured on day 29 after ovalbumin challenge (reference value: 53.1%). It is filed as functional, Lung. The arrangement: scale not given: the % may be the effect or the level left.

For data set [19], the system named is PBMC. Description: Antiinflammatory activity in human PBMC assessed as inhibition of PHA-induced IL-8 production after 6 hrs. The format is functional, cell-based. In outline:
as §1

Data set [20] relates to PBMC. The data set is described as follows: Antiinflammatory activity in human PBMC assessed as inhibition of LPS-induced TNFalpha production after 6 hrs. The format is functional, cell-based. In outline:
as §1

For data set [21], the system named is PBMC. Description: Antiinflammatory activity in human PBMC assessed as inhibition of PHA-induced IL-1beta production after 6 hrs. The format is functional, cell-based. In outline: as §1
Data set [22] relates to PBMC. The data set is described as follows: Antiinflammatory activity in human PBMC assessed as inhibition of LPS-induced IL-8 production after 6 hrs. The format is functional, cell-based. In outline:
as §1

Data set [23] deals with Staphylococcus aureus. Description: Antibacterial activity against constitutive-resistant to macrolide, licosamide and streptogramin Staphylococcus aureus PK2 by broth microdilution method. It is filed as functional. In outline: as §3
Data set [24] is described as follows: AUC (0 to infinity) in Balb/c mouse blood at 2 mg/kg, administered intranasally. It is filed as ADME, organism-based. The arrangement: time infinity, dose 2 mg/kg, route nasal. The settings on record: whole blood, inhaled or intranasal. In outline: as §4

With `CC[C@H]1OC(=O)[C@H](C)[C@@H](O[C@H]2C[C@@](C)(OC)[C@@H](O)[C@H](C)O2)[C@H](C)[C@@H](O[C@@H]2O[C@H](C)C[C@H](N(C)C)[C@H]2O)[C@](C)(O)C[C@@H](C)CN(CCCNC(=O)[C@H]2[C@H](C)C[C@H]3[C@@H]4CCC5=CC(=O)C=C[C@]5(C)[C@@]4(F)[C@@H](O)C[C@@]32C)[C@H](C)[C@@H](O)[C@]1(C)O`, the EC50 is 0.21 µM in data set [1]; 19 µM in data set [4]; 0.11 µM in [5]; 1.33 µM in [8]; more than 20 µM in data set [9]; 4.16 µM in data set [12]. The concentration for a half-maximal effect (EC50) in data set [14] was 1.27 µM; in data set [15] it was more than 20 µM; in data set [19], 3.05 µM; in data set [20], 3 µM; in [21], 13.8 µM; in [22], 9 µM. The MIC is more than 64 µg/mL in data set [2]; 32 µg/mL (≈ 28.2 µM) in data set [3]; 8 µg/mL (≈ 7.04 µM) in data set [6]; 32 µg/mL (≈ 28.2 µM) in data set [10]; more than 64 µg/mL in [17]; more than 64 µg/mL in [23]. Further, the Drug uptake entry in [7] and in data set [11] was “Active” each time. The half-life in data set [13] was 20 h. Besides, the AUC(0-inf) in data set [16] and in data set [24] was 181 ng·h/mL in each case. Further, the Activity in data set [18] worked out at 43.6%.
